The target in experiment [1] is Tyrosine-protein phosphatase non-receptor type 6 (Homo sapiens) (UniProt P29350). The experiment is described as follows: Induction of PTPN6 in human Hs578T cells assessed as inhibition of STAT3 phosphorylation at 3 uM after 16 hrs by Western blotting analysis in presence of pervanadate. The note with it: Hs-578T. In kind it is cell-based. A digest of the protocol:
(§1)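 HS578T and SUM149PT cells treated for 16 h without or with increasing pervanadate as a phosphatase inhibitor; JAK1/2 inhibitor CP690550 run in parallel. Lysates immunoblotted for phospho-STAT3 (Y705), with β-actin as loading control.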
In general terms: In western blotting, separated proteins are transferred to a membrane and probed.

The target is the same in experiment [2]. The experiment is described as follows: Induction of PTPN6 in human SUM149PT cells assessed as inhibition of STAT3 phosphorylation at 3 uM after 16 hrs by Western blotting analysis in presence of pervanadate. Type of experiment: cell-based. A digest of the protocol: as §1

Among the data in ChEMBL document CHEMBL3352378, “Novel carbazole inhibits phospho-STAT3 through induction of protein-tyrosine phosphatase PTPN6” (J Med Chem, 2014) are inhibition values, retold here.

Active and inactive are the calls of the source. The rule behind the calls is not given here.

Chain of Tyrosine-protein phosphatase non-receptor type 6 (Homo sapiens) (P29350 whole entry): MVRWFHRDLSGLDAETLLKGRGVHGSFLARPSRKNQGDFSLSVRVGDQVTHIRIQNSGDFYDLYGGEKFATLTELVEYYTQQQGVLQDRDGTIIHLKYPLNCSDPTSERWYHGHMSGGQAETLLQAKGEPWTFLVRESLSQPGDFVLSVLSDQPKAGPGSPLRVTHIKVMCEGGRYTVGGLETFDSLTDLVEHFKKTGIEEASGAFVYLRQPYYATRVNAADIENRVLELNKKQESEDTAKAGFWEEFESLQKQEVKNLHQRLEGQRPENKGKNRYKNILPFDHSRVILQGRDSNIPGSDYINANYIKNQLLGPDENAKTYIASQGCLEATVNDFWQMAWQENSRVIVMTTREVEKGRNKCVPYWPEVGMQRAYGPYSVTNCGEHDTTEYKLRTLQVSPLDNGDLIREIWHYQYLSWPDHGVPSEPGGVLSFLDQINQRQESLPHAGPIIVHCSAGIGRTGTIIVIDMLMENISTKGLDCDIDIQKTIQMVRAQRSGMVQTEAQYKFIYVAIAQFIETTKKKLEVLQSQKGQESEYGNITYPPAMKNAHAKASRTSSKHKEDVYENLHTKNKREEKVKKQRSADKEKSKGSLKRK

With `C[C@@H]1CCN(C(=O)CC#N)C[C@@H]1N(C)c1ncnc2[nH]ccc12`, the inhibition result in experiment [1] and in experiment [2] was “Active” each time.
